Reference: ChEMBL document CHEMBL1681707, “Thienopyrrole acetic acids as antagonists of the CRTH2 receptor” (Bioorg Med Chem Lett, 2011)
pIC50: −log10 of the molar value.

What was measured:
[1] = target: T1, Prostaglandin D2 receptor 2 (Homo sapiens, UniProt Q9Y5Y4); assay: Displacement of [3H]PGD2 from human CRTH2 receptor expressed in HEK293 cell membranes
T1 sequence (Q9Y5Y4 whole entry): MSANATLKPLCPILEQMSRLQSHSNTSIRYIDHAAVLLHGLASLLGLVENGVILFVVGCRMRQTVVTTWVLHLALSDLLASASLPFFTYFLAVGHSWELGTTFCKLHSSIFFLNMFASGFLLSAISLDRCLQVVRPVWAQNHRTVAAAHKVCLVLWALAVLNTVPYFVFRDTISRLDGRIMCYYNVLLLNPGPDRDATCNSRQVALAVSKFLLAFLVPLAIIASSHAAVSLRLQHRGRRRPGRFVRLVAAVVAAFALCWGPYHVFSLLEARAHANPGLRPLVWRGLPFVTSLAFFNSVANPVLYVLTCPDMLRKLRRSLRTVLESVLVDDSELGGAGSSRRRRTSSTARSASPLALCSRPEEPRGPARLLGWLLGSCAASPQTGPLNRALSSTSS
Summary of the method: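 Radioligand binding on membranes from HEK293.F cells transiently transfected with human CRTH2 cDNA. Test compounds dissolved in DMSO, run at 1% (v/v) final DMSO. PGD2 used at 1 μM final concentration. Values are means of n = 2-4 experiments.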

[2] = target: T2, Prostaglandin D2 receptor (Homo sapiens, UniProt Q13258); assay: Displacement of [3H]PGD2 from human DP1 receptor expressed in HEK293 cell membranes
T2 sequence (Q13258 whole entry): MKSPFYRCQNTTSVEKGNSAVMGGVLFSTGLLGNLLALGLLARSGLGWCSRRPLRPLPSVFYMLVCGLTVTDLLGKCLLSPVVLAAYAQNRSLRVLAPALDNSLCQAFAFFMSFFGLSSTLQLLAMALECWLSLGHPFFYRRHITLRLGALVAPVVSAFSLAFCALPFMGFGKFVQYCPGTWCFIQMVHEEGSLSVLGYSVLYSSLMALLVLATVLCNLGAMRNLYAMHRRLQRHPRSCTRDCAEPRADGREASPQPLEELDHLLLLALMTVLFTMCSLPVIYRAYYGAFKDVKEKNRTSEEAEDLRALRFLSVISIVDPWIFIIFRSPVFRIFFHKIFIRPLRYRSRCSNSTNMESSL
Summary of the method: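 Radioligand binding on membranes from HEK293 cells expressing human DP-1. Test compounds dissolved in DMSO, run at 1% (v/v) final DMSO. PGD2 used at 1 μM final concentration.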

[3] = Cmax in BALB/c mouse at 30 mg/kg, po administered through 0.2 % Tween 80/0.5 % HPMC formulation; format: ADME, organism-based; parameters: dose 30 mg/kg, route oral; conditions: in vivo
Summary of the method: (§1)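 Oral dosing at 30 mpk in female BALB/c mice, given as a solution in 0.2% Tween 80/0.5% HPMC, as an early bioavailability assessment.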

[4] = Metabolic stability in human liver microsomes assessed as compound remaining after 30 mins; format: ADME, Microsome; conditions: read-out: Stability
Summary of the method: (§2)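 Incubation with rat or human liver microsomes for 30 min. Percent of parent remaining at 30 min reported.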

[5] = target: Voltage-gated inwardly rectifying potassium channel KCNH2 (Homo sapiens, UniProt Q12809); assay: Displacement of [3H]Dofetilide from human hERG potassium channel expressed in HEK293 cell membranes
[6] = AUC in BALB/c mouse at 30 mg/kg, po administered through 0.2 % Tween 80/0.5 % HPMC formulation; format: ADME, organism-based; parameters: dose 30 mg/kg, route oral; conditions: plasma; summary of the method: as §1
[7] = Metabolic stability in rat liver microsomes assessed as compound remaining after 30 mins; format: ADME, Microsome; conditions: read-out: Stability; summary of the method: as §2
[8] = target: T1, Prostaglandin D2 receptor 2; assay: Antagonist activity at human CRTH2 receptor expressed in CHO/Ga16 cells co-expressing Galpha16 protein assessed as calcium flux by FLIPR assay; format: functional, cell-based
Summary of the method: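 CHO cells co-expressing Gα16 and stably transfected with human CRTH2; antagonism read as calcium flux; IC50 determined.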

Voltage-gated inwardly rectifying potassium channel KCNH2, sequence (Q12809 whole entry): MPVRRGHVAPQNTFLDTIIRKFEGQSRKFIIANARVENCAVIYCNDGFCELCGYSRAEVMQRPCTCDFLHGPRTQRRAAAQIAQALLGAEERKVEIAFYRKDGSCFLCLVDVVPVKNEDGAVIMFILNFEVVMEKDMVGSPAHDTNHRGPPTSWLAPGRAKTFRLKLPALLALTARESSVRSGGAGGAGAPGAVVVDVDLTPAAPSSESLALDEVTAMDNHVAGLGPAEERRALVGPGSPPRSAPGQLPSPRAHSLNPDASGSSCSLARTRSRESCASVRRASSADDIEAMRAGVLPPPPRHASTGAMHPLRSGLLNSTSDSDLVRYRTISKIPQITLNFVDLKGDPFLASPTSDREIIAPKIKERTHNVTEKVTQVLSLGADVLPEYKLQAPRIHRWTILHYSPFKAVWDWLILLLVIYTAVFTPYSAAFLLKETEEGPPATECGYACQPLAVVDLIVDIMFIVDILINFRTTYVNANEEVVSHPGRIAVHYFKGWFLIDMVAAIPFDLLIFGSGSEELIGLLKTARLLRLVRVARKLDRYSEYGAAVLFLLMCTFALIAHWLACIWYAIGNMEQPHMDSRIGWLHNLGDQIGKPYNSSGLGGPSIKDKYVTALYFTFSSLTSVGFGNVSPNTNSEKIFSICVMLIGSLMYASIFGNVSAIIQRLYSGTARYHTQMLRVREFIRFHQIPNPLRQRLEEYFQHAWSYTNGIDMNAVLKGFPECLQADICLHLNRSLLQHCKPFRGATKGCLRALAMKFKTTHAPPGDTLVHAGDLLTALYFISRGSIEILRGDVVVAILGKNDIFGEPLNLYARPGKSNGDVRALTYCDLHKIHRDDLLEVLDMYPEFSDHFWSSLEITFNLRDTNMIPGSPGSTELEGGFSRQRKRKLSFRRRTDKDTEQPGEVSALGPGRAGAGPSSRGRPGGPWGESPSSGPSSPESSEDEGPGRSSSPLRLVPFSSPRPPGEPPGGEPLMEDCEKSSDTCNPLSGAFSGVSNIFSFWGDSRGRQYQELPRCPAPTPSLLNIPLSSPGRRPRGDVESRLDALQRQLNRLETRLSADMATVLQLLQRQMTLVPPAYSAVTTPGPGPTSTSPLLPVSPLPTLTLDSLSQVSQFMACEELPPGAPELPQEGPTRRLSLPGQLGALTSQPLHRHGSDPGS

Cc1c(CC(=O)O)c2ccsc2n1S(=O)(=O)c1ccccc1
pIC50 [1]: 5.56

Cc1c(CC(=O)O)c2ccsc2n1S(=O)(=O)c1ccc(F)cc1
pIC50 [1]: 5.79

Cc1c(CC(=O)O)c2ccsc2n1S(=O)(=O)c1ccc(C(F)(F)F)cc1
pIC50 [1]: 5.95

Cc1c(CC(=O)O)c2ccsc2n1S(=O)(=O)c1ccc(C#N)cc1
pIC50 [1]: 5.52

Cc1c(CC(=O)O)c2ccsc2n1S(=O)(=O)c1ccc(S(C)(=O)=O)cc1
pIC50 [2]: < 4.30
pIC50 [1]: 7.05
Cmax [3]: 7800 ng/mL
remaining at 0.5 h [4]: 100%
pIC50 [5]: < 4.00
AUC [6]: 16400 ng·h/mL
remaining at 0.5 h [7]: 100%

Cc1c(CC(=O)O)c2ccsc2n1S(=O)(=O)c1ccc(S(=O)(=O)N2CCOCC2)cc1
pIC50 [1]: 6.64

Cc1c(CC(=O)O)c2ccsc2n1S(=O)(=O)c1ccc(S(=O)(=O)N2CCCC2)cc1
pIC50 [1]: 6.41

Cc1c(CC(=O)O)c2ccsc2n1Cc1ccc(S(=O)(=O)N(C)C)cc1
pIC50 [1]: 6.72

Cc1c(CC(=O)O)c2ccsc2n1Cc1ccc(S(=O)(=O)N2CCOCC2)cc1
pIC50 [1]: 7.15

Cc1c(CC(=O)O)c2ccsc2n1Cc1ccc(S(=O)(=O)N(C)C2CCCCC2)cc1
pIC50 [2]: < 4.30
pIC50 [1]: 7.70
remaining at 0.5 h [4]: 62%
pIC50 [5]: 4.51
remaining at 0.5 h [7]: 57%

Cc1c(CC(=O)O)c2ccsc2n1Cc1ccc(S(C)(=O)=O)cc1
pIC50 [2]: < 4.30
pIC50 [1]: 7.30
pIC50 [8]: 6.89
remaining at 0.5 h [4]: 91%
pIC50 [5]: 4.51
remaining at 0.5 h [7]: 90%

Cc1c(CC(=O)O)c2ccsc2n1Cc1ccc(S(C)(=O)=O)cc1Cl
pIC50 [2]: < 4.30
pIC50 [1]: 8.00
remaining at 0.5 h [4]: 97%
pIC50 [5]: 4.35
remaining at 0.5 h [7]: 99%

Cc1csc2c1c(CC(=O)O)c(C)n2S(=O)(=O)c1ccc(S(C)(=O)=O)cc1
pIC50 [1]: 5.89

Cc1csc2c1c(CC(=O)O)c(C)n2Cc1ccc(S(C)(=O)=O)cc1
pIC50 [1]: 5.82

Cc1cc2c(CC(=O)O)c(C)n(Cc3ccc(S(C)(=O)=O)cc3)c2s1
pIC50 [1]: 5.74

Cc1cc2c(CC(=O)O)c(C)n(Cc3ccc(S(C)(=O)=O)cc3Cl)c2s1
pIC50 [1]: 6.48

CS(=O)(=O)c1ccc(S(=O)(=O)n2cc(CC(=O)O)c3ccsc32)cc1
pIC50 [1]: 5.40

CS(=O)(=O)c1ccc(S(=O)(=O)n2cc(CC(=O)O)c3sccc32)cc1
pIC50 [1]: 5.30
